p97 inhibitor = inhibitors of human p97 ATPase. P55072. recombinant p97 ATPase, Kinase-Glo ATP luminescence, 3 h. AID 1481. hit rate 0.42% among 220,000. inhibition, % at 8 µM; in the data active = inhibition above about 15%;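 also: 0% = DMSO vehicle and 100% = wells lacking enzyme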
Mdm2 ligase inh = inhibitors of human Mdm2 E3 ubiquitin ligase; Q00987; cell-based MDM2 ubiquitination luciferase reporter, 2 h; 0 = plate control, 100 = twice control, blank-subtracted; signal enhancement, % at 5 µM; hit rate 0.11% among 210,000; AID 1230;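 active = signal enhancement of 30% or more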;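 also: luminescence tracks abundance of the self-degrading MDM2-luciferase fusion protein; higher signal means inhibition of MDM2 E3 ligase activity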
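Timing – 2 h compound exposure at 37 °C · Assay system – mammalian cells stably expressing self-ubiquitinating, self-degrading MDM2 E3–luciferase fusion · Amount – 2000 cells seeded into each well · Measure – % luminescence enhancement versus blank-corrected plate control mean · Measured by – SteadyLite luminescence, 15 min reagent step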
Wee1 degr inh = blocks degradation of human Wee1 kinase. P30291. HeLa Luc-Wee1K328M stability, luciferase luminescence; 100% = proteasome inhibitor MG132 effect. reporter increase, % at 5 µM. hit rate 1.2% among 220,000. AID 1321;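 active = activation above the mean of all tested compounds plus 3 SD, set per screening run, cut at about 8.8% in these data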;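 also: cells exposed to compound for 20 h before luminescence read; 0% = DMSO alone and 100% = MG132 at 30 µM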
NF-kB neuron act = compounds increasing NF-kB expression in human neuronal cells; NF-kB reporter expression; stronger effect = higher value; fold change at 12.5 µM; hit rate 1.6% among 190,000; AID 1239; in the data active = fold change above about 3.3
APP 5'UTR act = APP 5'UTR luciferase reporter activation; SH-SY5Y APP 5'UTR luciferase reporter, luminescence; zero percent = DMSO vehicle wells; activation, % at 2 µM; hit rate 1% among 190,000;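 active = activation above a set limit, based on mean plus 3 SD of controls, cut at about 140% in these data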
STAT1 act = activators of IFN-gamma induced STAT1 signaling; NIH 3T3 STAT1-luciferase reporter, luminescence; 100% = IFN-gamma alone, no compound; activation (% of control), % at 5.5 µM; hit rate 2.6% among 200,000;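 active = activation above the screen-wide mean activation plus 3 SD, cut at about 130% in these data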;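 also: raw ratio to IFN-gamma control signal so 100% means no change and 0% no light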
Wee1 degr conf = human Wee1 degradation inhibition, confirmation | shares compounds with Wee1 degr inh | HeLa Luc-Wee1K328M degradation, luminescence; vehicle 0%, proteasome-blocked wells 100% | activation, % at 5 µM | hit rate 4% among 1,100 | AID 1410; in the data active = activation above about 8.9%
The depositor's hits bear a star. Hits are enriched below; roughly 4.6% of the tested compounds scored in any of these assays.

Results for COc1ccc2[nH]c(C(O)(Cc3cccnc3)Cc3cccnc3)cc2c1 ?
p97 inhibitor: 5; Mdm2 ligase inh: -1; Wee1 degr inh: -1; NF-kB neuron act: 1.1; APP 5'UTR act: 8; STAT1 act: 101

How did COC(=O)c1ccccc1NC(=O)Cn1c(CCC(=O)O)ccc1-c1cccs1 do in these assays?
p97 inhibitor: 2; Mdm2 ligase inh: -4; Wee1 degr inh: 17*; NF-kB neuron act: 1.1; APP 5'UTR act: -6; STAT1 act: 98; Wee1 degr conf: 7

Results for Cc1ccc(N(CC(O)CN2C(=O)NC(C)(C)C2=O)S(=O)(=O)c2ccc(C)cc2)cc1 (centres undefined) ?
p97 inhibitor: -5; Mdm2 ligase inh: -12; Wee1 degr inh: 13*; Wee1 degr conf: 0

How did Cc1cc(C(=O)N2CCCC(C(=O)c3cccc(C(F)(F)F)c3)C2)nc(C)n1 (centres undefined) do in these assays?
p97 inhibitor: 2; Mdm2 ligase inh: -4; Wee1 degr inh: 1; NF-kB neuron act: 1.2; APP 5'UTR act: 9; STAT1 act: 89

Results for Cc1ccc(NC(=O)CN(C)C(=O)c2ccc(C(F)(F)F)cc2)cc1 ?
p97 inhibitor: 3; Mdm2 ligase inh: 4; Wee1 degr inh: 3; NF-kB neuron act: 0.95; APP 5'UTR act: 3; STAT1 act: 100

How did O=C(CSc1ccsc1[N+](=O)[O-])NCc1ccccc1 do in these assays?
p97 inhibitor: 0; Mdm2 ligase inh: -2; Wee1 degr inh: 0; NF-kB neuron act: 1.9; APP 5'UTR act: 15; STAT1 act: 112

What do the screens show for `C/C(=N\Nc1ccc(S(=O)(=O)Nc2ccc(Cl)cc2)cc1[N+](=O)[O-])c1ccc(N2CCOCC2)cc1`?
p97 inhibitor: 3; Mdm2 ligase inh: -1; Wee1 degr inh: 12*; NF-kB neuron act: 1.1; APP 5'UTR act: 14; STAT1 act: 89; Wee1 degr conf: 0

Results for Cc1cc(-c2nnc(-c3cccc(Cl)c3)o2)no1 ?
p97 inhibitor: 0; Mdm2 ligase inh: -19; Wee1 degr inh: 18*; Wee1 degr conf: 2

Results for Cc1cc(C)nc(N2CCCC(C(=O)Nc3nc4ccc(S(C)(=O)=O)cc4s3)C2)n1 (centres undefined) ?
p97 inhibitor: 0; Mdm2 ligase inh: -9; Wee1 degr inh: 11*; NF-kB neuron act: 0.43; APP 5'UTR act: -8; STAT1 act: 101; Wee1 degr conf: -2

How did COc1ccc(C2CC(c3ccccc3)=NN2c2ccc(Cl)c(C(=O)O)c2)cc1 (centres undefined) do in these assays?
p97 inhibitor: 5; Mdm2 ligase inh: -11; Wee1 degr inh: 1; NF-kB neuron act: 1.1; APP 5'UTR act: -15; STAT1 act: 113

How did O=C(CSc1nc2nn(-c3ccccc3)c(=O)c-2c2n1CCCCC2)NCCCc1ccccc1 do in these assays?
p97 inhibitor: 3; Mdm2 ligase inh: -6; Wee1 degr inh: 18*; NF-kB neuron act: 0.98; APP 5'UTR act: 23; STAT1 act: 95; Wee1 degr conf: 2

What do the screens show for `COc1ccc(C2NC(=O)CS2)cc1OC` (centres undefined)?
p97 inhibitor: 7; Mdm2 ligase inh: -11; Wee1 degr inh: -1; NF-kB neuron act: 0.97; APP 5'UTR act: 4; STAT1 act: 105

What do the screens show for `O=C(NCCN1CCOCC1)c1ccncc1`?
p97 inhibitor: 6; Mdm2 ligase inh: -16; Wee1 degr inh: 12*; NF-kB neuron act: 1.2; APP 5'UTR act: 14; STAT1 act: 107; Wee1 degr conf: 5

How did CN(Cc1ccccc1F)c1nc(-c2cccs2)nc2ccccc12 do in these assays?
p97 inhibitor: 3; Mdm2 ligase inh: -3; Wee1 degr inh: 14*; NF-kB neuron act: 0.91; APP 5'UTR act: -6; STAT1 act: 99; Wee1 degr conf: 4

How did Cc1ccccc1Cn1ccc(NC(=O)c2cc3ncc(Br)cn3n2)n1 do in these assays?
p97 inhibitor: 4; Mdm2 ligase inh: -9; Wee1 degr inh: -1; NF-kB neuron act: 1.1; APP 5'UTR act: -11; STAT1 act: 95

How did O=C(NC(=O)c1ccc(F)cc1F)Nc1ccc(Cl)cc1 do in these assays?
p97 inhibitor: 3; Mdm2 ligase inh: 2; Wee1 degr inh: -1

Results for CC(O)C(NS(=O)(=O)c1ccc(Cl)cc1)C(=O)OCC(=O)Nc1cccnc1Cl (centres undefined) ?
p97 inhibitor: 6; Mdm2 ligase inh: -60; Wee1 degr inh: 20*; NF-kB neuron act: 1.4; APP 5'UTR act: 12; STAT1 act: 95; Wee1 degr conf: -1
